In brackets after ≈: the same amount, converted by molar mass.
How the values were obtained:
[1] = test system: Human immunodeficiency virus 1; test: Antiviral activity against HIV1 RES056 infected in human MT4 cells assessed as reduction in virus-induced cytopathic effect after 5 days by MTT assay; type: functional, organism-based; conditions: Human immunodeficiency virus 1, RES056, MT4, 120 h
[2] = Sub-acute toxicity in Kunming mouse assessed as alveolar hemorrhage at 50 mg/kg/day, po administered for 2 weeks by hematoxylin and eosin staining-based assay; type: organism-based; conditions: in vivo, 336 h
Outline: (§1)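 Mice were dosed orally at 50 mg/kg/day for 2 weeks and observed for behavioural abnormalities during treatment. Organs were then examined by hematoxylin–eosin staining.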

[3] = Aqueous solubility of the compound in FASSIF by HPLC analysis; type: physicochemical; conditions: simulated gi fluid
Outline: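 Solubility read by HPLC in fasted state simulated intestinal fluid (FaSSIF).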

[4] = test system: Human immunodeficiency virus 1; test: Antiviral activity against HIV1 harboring reverse transcriptase Y181C mutant infected in human MT4 cells assessed as reduction in virus-induced cytopathic effect after 5 days by MTT assay; type: functional, organism-based; conditions: Human immunodeficiency virus 1, MT4, 120 h
[5] = Sub-acute toxicity in Kunming mouse assessed as alveolar interstitial thickening at 50 mg/kg/day, po administered for 2 weeks by hematoxylin and eosin staining-based assay; type: organism-based; conditions: in vivo, 336 h; outline: as §1
[6] = test system: Human immunodeficiency virus 1; test: Antiviral activity against HIV1 harboring reverse transcriptase L100I mutant infected in human MT4 cells assessed as reduction in virus-induced cytopathic effect after 5 days by MTT assay; type: functional, organism-based; conditions: Human immunodeficiency virus 1, MT4, 120 h
[7] = test system: Human immunodeficiency virus 1; test: Antiviral activity against wild type HIV1 3B infected in human MT4 cells assessed as reduction in virus-induced cytopathic effect after 5 days by MTT assay; type: functional, organism-based; conditions: Human immunodeficiency virus 1, 3B, MT4, 120 h
[8] = Aqueous solubility of the compound at pH at 7 by HPLC analysis; type: physicochemical; conditions: buffer, pH 7
Outline: (§2)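 Aqueous solubility read by HPLC in buffer at pH 2.0, 7.0 or 7.4.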

[9] = Sub-acute toxicity in Kunming mouse assessed as proximal convoluted tubule edema in kidney at 50 mg/kg/day, po administered for 2 weeks by hematoxylin and eosin staining-based assay; type: organism-based; conditions: in vivo, 336 h; outline: as §1
[10] = Aqueous solubility of the compound at pH at 7.4 by HPLC analysis; type: physicochemical; conditions: buffer, pH 7.4; outline: as §2
[11] = test system: Human immunodeficiency virus 1; test: Antiviral activity against HIV1 harboring reverse transcriptase F227L/V106A double mutant infected in human MT4 cells assessed as reduction in virus-induced cytopathic effect after 5 days by MTT assay; type: functional, organism-based; conditions: Human immunodeficiency virus 1, MT4, 120 h
[12] = test system: Human immunodeficiency virus 1; test: Antiviral activity against HIV1 harboring reverse transcriptase E138K mutant infected in human MT4 cells assessed as reduction in virus-induced cytopathic effect after 5 days by MTT assay; type: functional, organism-based; conditions: Human immunodeficiency virus 1, MT4, 120 h
[13] = test system: Human immunodeficiency virus 1; test: Resistance factor, ratio of EC50 for HIV1 harboring reverse transcriptase F227L/V106A double mutant to EC50 for wild type HIV1; type: functional
Outline: (§3)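 The resistance factor is the EC50 against the mutant strain divided by the EC50 against wild-type HIV-1. Both were measured in MT-4 cells by MTT read-out of protection from virus-induced cytopathicity.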

[14] = Selectivity ratio of CC50 for human MT4 cells to EC50 for HIV1 harboring reverse transcriptase E138K mutant infected in human MT4 cells; type: toxicity, cell-based; conditions: read-out: Ratio CC50/EC50
[15] = Selectivity ratio of CC50 for human MT4 cells to EC50 for HIV1 harboring reverse transcriptase F227L/V106A double mutant infected in human MT4 cells; type: toxicity, cell-based; conditions: read-out: Ratio CC50/EC50
[16] = test system: Human immunodeficiency virus 1; test: Antiviral activity against HIV1 harboring reverse transcriptase Y188L mutant infected in human MT4 cells assessed as reduction in virus-induced cytopathic effect after 5 days by MTT assay; type: functional, organism-based; conditions: Human immunodeficiency virus 1, MT4, 120 h
[17] = test system: Human immunodeficiency virus 1; test: Antiviral activity against HIV1 harboring reverse transcriptase K103N mutant infected in human MT4 cells assessed as reduction in virus-induced cytopathic effect after 5 days by MTT assay; type: functional, organism-based; conditions: Human immunodeficiency virus 1, MT4, 120 h
[18] = test system: Human immunodeficiency virus 1; test: Resistance factor, ratio of EC50 for HIV1 harboring reverse transcriptase E138K mutant to EC50 for wild type HIV1; type: functional; outline: as §3
[19] = Aqueous solubility of the compound at pH at 2 by HPLC analysis; type: physicochemical; conditions: buffer, pH 2; outline: as §2
[20] = test system: Human immunodeficiency virus 1; test: Resistance factor, ratio of EC50 for HIV1 harboring reverse transcriptase Y181C mutant to EC50 for wild type HIV1; type: functional; outline: as §3
[21] = Selectivity ratio of CC50 for human MT4 cells to EC50 for HIV1 RES056 infected in human MT4 cells; type: toxicity, cell-based; conditions: read-out: Ratio CC50/EC50
[22] = Selectivity ratio of CC50 for human MT4 cells to EC50 for HIV1 harboring reverse transcriptase Y188L mutant infected in human MT4 cells; type: toxicity, cell-based; conditions: read-out: Ratio CC50/EC50
[23] = test system: Human immunodeficiency virus 2; test: Antiviral activity against HIV2 ROD infected in human MT4 cells assessed as reduction in virus-induced cytopathic effect after 5 days by MTT assay; conditions: Human immunodeficiency virus 2, ISOLATE ROD, MT4, 120 h
[24] = test system: Human immunodeficiency virus 1; test: Resistance factor, ratio of EC50 for HIV1 harboring reverse transcriptase K103N mutant to EC50 for wild type HIV1; type: functional; outline: as §3
[25] = Selectivity ratio of CC50 for human MT4 cells to EC50 for HIV1 harboring reverse transcriptase L100I mutant infected in human MT4 cells; type: toxicity, cell-based; conditions: read-out: Ratio CC50/EC50
[26] = Selectivity ratio of CC50 for human MT4 cells to EC50 for HIV1 harboring reverse transcriptase Y181C mutant infected in human MT4 cells; type: toxicity, cell-based; conditions: read-out: Ratio CC50/EC50
MT4 = test: (§4) Cytotoxicity against human MT4 cells after 5 days by MTT assay; type: cell-based; conditions: mt4, 120 h
[27] = test system: Human immunodeficiency virus 1; test: Resistance factor, ratio of EC50 for HIV1 harboring reverse transcriptase Y188L mutant to EC50 for wild type HIV1; type: functional; outline: as §3
[28] = Selectivity ratio of CC50 for human MT4 cells to EC50 for HIV1 harboring reverse transcriptase K103N mutant infected in human MT4 cells; type: toxicity, cell-based; conditions: read-out: Ratio CC50/EC50
[29] = target: Human immunodeficiency virus type 1 reverse transcriptase (Human immunodeficiency virus 1, UniProt Q72547); test: Inhibition of recombinant HIV1 reverse transcriptase using (DIG)-dUTP and biotin-labeled dNTPs as substrate after 1 hr by ELISA
[30] = Selectivity ratio of CC50 for human MT4 cells to EC50 for HIV1 3B infected in human MT4 cells; type: toxicity, cell-based; conditions: read-out: Ratio CC50/EC50
[31] = test system: Human immunodeficiency virus 1; test: Resistance factor, ratio of EC50 for HIV1 harboring reverse transcriptase L100I mutant to EC50 for wild type HIV1; type: functional; outline: as §3
[32] = Protein binding in rat plasma assessed as recovery rate at 1 uM after 5 hrs by LC/MS analysis; type: ADME, cell-free
Outline: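 Equilibrium dialysis against plasma proteins: human plasma for line 1, Wistar rat plasma for line 2. Reference drug tested at 1 μM. Recovery rate reported alongside percent protein-binding rate.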

[33] = as §4; type: cell-based; conditions: MT4 cells

## Cc1cc(C#N)cc(C)c1Oc1nc(Nc2ccc(C#N)cc2)nc(N)c1Br [ETRAVIRINE]
[1]
  EC50: 45.4 nM
[2]
  Activity: Toxic
[3]
  solubility: 13.2 µg/mL (≈ 30.3 µM)
[4]
  EC50: 14.5 nM
[5]
  Activity: Toxic
[6]
  EC50: 6 nM
[7]
  EC50: 5.1 nM
[8]; read-out: solubility
  solubility: < 1 µg/mL
[9]
  Activity: Toxic
[10]; read-out: solubility
  solubility: < 1 µg/mL
[11]
  EC50: 19.7 nM
[12]
  EC50: 9.7 nM

## Cc1cc(C#N)cc(C)c1Oc1nc(NC2CCN(Cc3ccc(S(N)(=O)=O)cc3)CC2)nc2c1SCC2
[13]
  Ratio EC50: 2.9
[14]
  selectivity ratio: 1300
[1]
  EC50: 28.8 nM
[15]
  selectivity ratio: 1220
[16]
  EC50: 10.1 nM
[3]
  solubility: 10 µg/mL (≈ 18.2 µM)
[17]
  EC50: 5.9 nM
[18]
  Ratio EC50: 2.7
[4]
  EC50: 8 nM
[6]
  EC50: 5.8 nM
[19]
  solubility: 192 µg/mL (≈ 349 µM)
[20]
  Ratio EC50: 1.7
[21]
  selectivity ratio: 692
[7]
  EC50: 4.3 nM
[22]
  selectivity ratio: 1640
[8]
  solubility: 8.26 µg/mL (≈ 15 µM)
[23]
  EC50: 6550 nM
[24]
  Ratio EC50: 1.3
[25]
  selectivity ratio: 2880
[26]
  selectivity ratio: 2070
MT4
  CC50: 19900 nM
[27]
  Ratio EC50: 2.2
[10]
  solubility: 2.54 µg/mL (≈ 4.61 µM)
[28]
  selectivity ratio: 2840
[29]
  IC50: 74 nM
[30]
  selectivity ratio: 4580
[11]
  EC50: 13.7 nM
[31]
  Ratio EC50: 1.2
[12]
  EC50: 12.8 nM

## CC(=O)CC(c1ccccc1)c1c(O)c2ccccc2oc1=O (stereo not drawn) [WARFARIN]
[32]
  Drug recovery: 107%

## Cc1cc(C#N)cc(C)c1Oc1nc(NC2CCN(Cc3cccc(C(N)=O)c3)CC2)nc2c1SCCC2
[1]
  EC50: 1050 nM
[21]
  selectivity ratio: 5.5
[7]
  EC50: 5.1 nM
[23]
  EC50: > 5800 nM
[33]
  CC50 at 120 h: 5800 nM
[30]
  selectivity ratio: 1140

From ChEMBL document CHEMBL4368909, “Identification of Dihydrofuro[3,4- d]pyrimidine Derivatives as Novel HIV-1 Non-Nucleoside Reverse Transcriptase Inhibitors with Promising Antiviral Activities and Desirable Physicochemical Properties” (J Med Chem, 2019)
